Test results taken from the EternaBench riboswitch data.

Tested on: MS2 coat protein
Assay: apparent Kd, MS2 coat protein; higher = weaker binding; RNA-MaP array; FMN 200 µM where present
Summary of the method: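 Designs on Illumina sequencing-chip clusters, transcribed by stalled E. coli RNA polymerase, were exposed to SNAP-549-labelled MS2 coat protein in doubling steps from 0.7 or 1.5 nM up to 3 µM, without and then with constant ligand. The buffer held 100 mM Tris-HCl pH 7.5, 80 mM KCl, 4 mM MgCl2, BSA, DTT, yeast tRNA and Tween-20. Apparent Kd values are medians of filtered per-cluster binding-curve fits to green signal normalised to red-channel RNA signal and control-cluster median Fmax.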

[1] = designed as: OFF switch for flavin mononucleotide, no ligand
[2] = ligand present: flavin mononucleotide, designed as: OFF switch for flavin mononucleotide
[3] = designed as: ON switch for flavin mononucleotide, no ligand
[4] = ligand present: flavin mononucleotide, designed as: ON switch for flavin mononucleotide

Row | Sequence | apparent Kd [1] | apparent Kd [2] | apparent Kd [3] | apparent Kd [4]
1 | CAUAGGCGAGGAUAUACAUGAGGAUCACCCAUGUAAGGAAACCUGGCAGACUCAGAAUGUAGAAGGCGCACUGA | 21.6 nM | 41 nM |  | 
2 | CGUUAUUCAGGAUAUGGUGUGUUAUACAUGAGGAUCACCCAUGUAGAUCCUGGUUAGGCCUCAGAAGGGAAUGUUC | 165 nM | 145 nM |  | 
3 | CCACUGUCAGGAUAUCGUGCAUAAGCGUUUACAUUUAUGUGCGAGAAGGGACAUGAGGAUCACCCAUGUAAACG | 417 nM | 653 nM |  | 
4 | GCGCUAAAACAGAAGGCCAAAUACAUGAGGAUCACCCAUGUCGAAUCAUGGAGGAUAUGUUAUUAAUUACACGCAGAUGAGCGC |  |  | 90.8 nM | 9.9 nM
5 | GCGAUUUUGUAAGGAUAUACACGAGUUUUAAGUGUAGAAGGUACUUACAUGAGGAUCACCCAUGUAUUAAUGAUUACUAGUCGC |  |  | 6.99 nM | 6.33 nM
6 | UUGUUGUAUGUAGGAUAUGCGUAUUAUUAUUAUGCAGAAGGACAUGAGGAUCACCCAUGUAUAUUAUUAUUAUAUGUUAUAUAU | 26.2 nM | 36.3 nM |  | 
7 | GCAGUAAAUAAAUGCACAUGAGGAUCACCCAUGUGGGAGGCACAGGAUAUCGUAUCAUAGUAGUACGAGAAGGGUGAUAAUCUC |  |  | 370 nM | 64.2 nM
8 | GCGUGUAUAAGAUUUAUAAAACAGUCAGAAGGUGAUAAGACGACAUGAGGAUCACCCAUGUAAUUCAAGGAUAUGAUAAUACGC |  |  | 53.8 nM | 13.3 nM
9 | CCAAGCUGUGUGAGGAUAUGCUGGUCCUUGGAUCAGCAGAAGGCACAUGAGGAUCACCCAUGUGAAAAGCUUGG | 15.1 nM | 52.1 nM |  | 
10 | UUCGCUAAGGUGUAGCGAGACACGCAAGAAGGGUGAUGCACAUGAGGAUCACCCAUGUAAGCCUUACAGGAUAUUGCUUGCCGA |  |  | 899 nM | 211 nM
11 | UGUUGUAUUACAGGAUAUCUAUGAUUUUGAUUUAGAGAAGGGUAUUCACAUGAGGAUCACCCAUGUAUAUACGAGGAAGUUGUG |  |  | 51.2 nM | 54.4 nM
12 | AUUUAAAUGUCAGGAUAUGGUAGUUUAUACUUAUCAGAAGGGAUAAUUAUACUCAAGUACAUGAGGAUCACCCAUGUUAAAUCA |  |  | 30.5 nM | 15.8 nM
13 | GGAUCGAGUGUGAGGAUAUACCUAUGGAUACAUAGGUAGAAGGCACAUGAGGAUCACCCAUGUGUUCCCGGUCC | 43.4 nM | 368 nM |  | 
14 | AAUAUAAUAAGAGCUGGAAAUAAAACAUGAGGAUCACCCAUGUAGGAUAUCAGCACGAUAAGUGCUGAGAAGGACAACCAGCUC | 14 nM | 15.1 nM |  | 
15 | UAAGGACAUGAGGAUCACCCAUGUGAGGAUAUGCUCUACGAACGUUUAUUUAUGAGAAGCAGAAGGCACAUUUU | 99.8 nM | 156 nM |  | 
16 | GCUGGACAAGGAUAUACAAUCGUGCUUCGGCACGUAAGGUCACAUGAGGAUCACCCAUGUAGAAGGUGUCCAGC | 23.8 nM | 157 nM |  | 
17 | UUAAUCUAUACAGGAUAUCCAUACGCUGCAUACGGAGAAGGGUAACAAUCAUGAGGACAUGAGGAUCACCCAUGUUUUGAGCAU |  |  | 42.8 nM | 26.3 nM
18 | GGGCGCCACGUAGGAUAUCUUCCGUAUGGGUCCCAUCAUAGCACAUGAGGAUCACCCAUGUGGGUAGAGAAGGACGGUUUGCCG | 221 nM | 59.5 nM |  | 
19 | GGCAGCUCAGGAUAUAGUUAAAACGACAUGAGGAUCACCCAUGUGACUGAUAUGCGGCGCCUAGAAGGGAGGUGCC | 18.9 nM | 18.2 nM |  | 
20 | GCCGCAGGAACAGGAUAUGUGGGCAUAAAAUUAUACCAGGCCCACAUGAGGAUCACCCAUGUGACACAGAAGGGUUCCUAAAUA |  |  | 619 nM | 29.8 nM
21 | GUCAGCUCGUGAGGAUAUACAACACUGCUUCGGCAGUGUAUUAAGAUCACAUGAGGAUCACCCAUGUAGAAGGCACGAGUUGAU | 13.9 nM | 276 nM |  | 
22 | UUGCUCAAUUGGGCAGGAACCUCACAUGAGGAUCACCCAUGUCAGGAUAUCCUAGUUUGGACGUAGGAGAAGGGACAGAGUAUC | 157 nM | 152 nM |  | 
23 | UAUUUAUAGCAAGGAUAUGAUUAUUAUUAUUUAUCAGAAGGUGCACAUGAGGAUCACCCAUGUUUUACAAUUUGUAAUUUAAUU | 38.6 nM | 25.1 nM |  | 
24 | ACCGUGCAAGGAUAUCGUUACCUCGACAUGAGGAUCACCCAUGUGGCCAUAUAGCGAUUGCGAGAAGGUGCGGGUA | 127 nM | 112 nM |  | 
25 | AAUGUCUGAGGAUAUCGUUUUUUGUACAUGAGGAUCACCCAUGUUUUAUUUUGUAUAUUACGAGAAGGCAGUGGAA | 24.1 nM | 18.5 nM |  | 
26 | UUUCAUUACCCGAAGGAUAUCGCUCUUCCGACAUGAGGAUCACCCAUGUACUAGCCCUCCCUGCUCGAGAAGGUCGCGCGUGAAC |  |  | 103 nM | 67.4 nM
27 | AACAGUACAGGAUAUACAUGAGGAUCACCCAUGUGAGAUUUAAGUGGCGUACCACAAAGUAGAAGGGUACUGGA | 38 nM | 187 nM |  | 
